Screening results as filed in PubChem.
PKA-R2B act – activators of PKA-R2B holoenzyme, primary screen, biochemical, fluorescence polarization, Cy5-IP20, human; PKA-R2B holoenzyme dissociation; R2B truncated from residue 108, S112A mutant; 0% DMSO only, 100% 113 µM cGMP; activation, % at 11.4 µM; hit rate 0.079% among 340,000; cAMP-dependent protein kinase catalytic subunit beta (Homo sapiens) + cAMP-dependent …;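 active = activation above a cutoff set at the mean over all compounds plus 3 SD, cut at about 18% in these data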;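 note: higher means more holoenzyme dissociation and a rise in polarization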
SR-BI HDL uptake – inhibitors of SR-BI mediated HDL lipid uptake, primary screen, ldlA[mSR-BI] cells, fluorescence, single point | hit rate 0.96% among 320,000 | ldlA[mSR-BI] CHO cells, DiI-HDL uptake fluorescence, 3 h | AID 488896, 2010 | Scavenger receptor class B member 1 (Mus musculus), Q61009 | inhibition, % at 12.5 µM;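 active = mean replicate inhibition of at least 70% and a set share of replicates each scoring 70 or more; inconclusive = meets just one of the two criteria; inactive = fails both criteria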
CDK5 inh – inhibitors of human CDK5/p35 kinase, primary screen, biochemical, single concentration; Cyclin-dependent kinase 5 (Homo sapiens) + Cyclin-dependent kinase 5 activator 1 (Homo …; inhibition, % at 10 µM; hit rate 0.01% among 330,000; AID 488839, 2010; Recombinant CDK5/p35, ADP-Glo luminescence, 60 min;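 active = highest replicate inhibition of at least 50% and at least 75% of replicates reaching 50%; inconclusive = only one of the two criteria met; inactive = both criteria failed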
SR-BI DiI-HDL act – activators of SR-BI mediated DiI-HDL uptake, primary screen, ldlA[mSR-BI] CHO cells, DiI fluorescence; 3 h; 100 = double the neutral-control signal; activation, % at 12.5 µM; hit rate 0.096% among 320,000; AID 504775, 2011;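 active = mean replicate activation of at least 60% and every replicate at or above 60%; inconclusive = mean or all-replicate condition met, but not both; inactive = mean below 60% and not all replicates reaching 60%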
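Test system: SR-BI-overexpressing, LDLR-lacking CHO cells; Medium: Ham's F12 with 0.5% BSA, HEPES 25 mM, pH 7.4; Schedule: 3 h, 37 °C; Technique: bottom-read fluorescence, 550/595 nm.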
dFosB act – activators of delta FosB homodimer, primary screen, biochemical, fluorescence polarization, TAMRA-CDK5 oligo, single point; Protein FosB (Mus musculus), P13346; purified delta FosB; percent of positive-control signal above neutral wells; activation, % at 25 µM; hit rate 0.99% among 340,000; AID 493131, 2011;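 active = mean activation above about 17%, with every replicate also reaching it, limit read from the data, passing the limit was not always enough; inconclusive = only one of the two conditions met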
Target sequence (P13346 whole entry, looked up): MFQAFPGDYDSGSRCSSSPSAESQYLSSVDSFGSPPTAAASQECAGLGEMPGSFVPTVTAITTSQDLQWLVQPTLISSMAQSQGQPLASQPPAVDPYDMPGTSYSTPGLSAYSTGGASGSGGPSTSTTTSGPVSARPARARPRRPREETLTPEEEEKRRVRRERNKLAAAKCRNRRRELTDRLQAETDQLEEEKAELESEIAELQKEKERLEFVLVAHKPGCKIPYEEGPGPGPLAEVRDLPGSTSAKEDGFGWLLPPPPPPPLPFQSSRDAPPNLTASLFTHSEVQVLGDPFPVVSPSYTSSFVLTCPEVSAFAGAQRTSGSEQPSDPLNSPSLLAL
PKA-R1A activ – activators of PKA-R1A holoenzyme, primary screen, biochemical, fluorescence polarization, Cy5-IP20, bovine R1A, mouse PKAc. PKA-R1A dissociation; scaled: DMSO 0%, 113 µM cGMP 100%. cAMP-dependent protein kinase type I-alpha regulatory subunit (Bos taurus) + …. activation, % at 11.4 µM. hit rate 0.083% among 340,000;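 active = percent activation above the mean of all tested compounds plus 3 SD, cut at about 19% in these data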;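 note: higher means more PKAc released from R1A so a rise in polarization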
Of the large screens only hits and unclear results are named; the others gave an inactive call. Compounds with a hit are over-represented: about 2.1% of the library has one in this group of screens.

COc1ccc(CC(=O)Nc2ccc(N3CCN(c4ccc(OC)cc4)CC3)c(C#N)c2)cc1	SR-BI HDL uptake 78
Cc1ccc(C(CC(N)=O)c2ccco2)cc1 (stereo not drawn)	SR-BI DiI-HDL act 71
NC(=S)NN=C1CCCCC12CCCC2	SR-BI HDL uptake 75
CCc1ccc(C(=O)COC(=O)c2cc([N+](=O)[O-])ccc2N2CCOCC2)cc1	SR-BI HDL uptake 81
Cc1ccc(N2CCN(S(=O)(=O)c3c(C)nc4scc(C)n4c3=O)CC2)c(C)c1	none
CC1(C)CC(=O)C=C(c2ccc(F)nc2)C1	none
O=C(NNC(=O)c1ccncc1)Nc1ccc(N=Nc2ccccc2)cc1	SR-BI HDL uptake 72.1
COc1ccc(OC)c2nc3c(C(=O)NCCN(C)C)cccc3nc12	dFosB act 87
COc1cc(C(=O)NCCc2c[nH]c3ccccc23)ccc1OCc1c(C)noc1C	SR-BI HDL uptake 83
O=C1CC(c2ccccc2)CC(O)=C1C=NCCN1CCN(Cc2ccccc2)CC1 (stereo not drawn)	none
O=C(Cn1nnc(-c2ccc(Cl)cc2)n1)N1CCN(C(=O)c2ccco2)CC1	none
COc1c(C)cccc1C(=O)Nc1ccc(N2CCN(C(=O)c3ccccc3C)CC2)cc1	none
O=c1c2ccccc2nc(N/N=C/c2c(O)ccc3ccccc23)n1O	SR-BI HDL uptake 129
COc1ccc(NCC(=O)Nc2ccc(C#N)cc2)cc1Cl	SR-BI HDL uptake 95
CCn1cc(C(=O)NCCc2ccccc2)c(=O)c2cc(S(=O)(=O)N3CCCC3)ccc21	SR-BI HDL uptake 72.9
COc1cc(OC)cc(-c2c(-c3cccs3)c3cc(-c4ccc5c(c4)OCCO5)ccc3n2C)c1	SR-BI HDL uptake 78
CSc1ccccc1NC(=O)Nc1cccc(Cl)c1C	none
CC(C)(C)c1cc(C(=O)N/N=C/c2ccccc2O)n(-c2ccccc2)n1	SR-BI HDL uptake 100.1
CCN1CCCC1CNC(=O)c1ccc2c(c1)NC(=O)/C(=C\c1ccc(OC)c(OC)c1)S2 (stereo not drawn)	dFosB act 44
Cc1sc(NC(=O)c2ccco2)nc1-c1ccc2c(c1)CC(C)N2C(=O)C1CC1 (stereo not drawn)	SR-BI HDL uptake 79
COc1ccc(C(C(=O)NC(C)(C)C)N(C(=O)Cn2nnc3ccccc32)c2cccc(C(C)=O)c2)cc1O (stereo not drawn)	none (no result: SR-BI HDL uptake, SR-BI DiI-HDL act)
CC(Nc1c[nH]c(=O)[nH]c1=O)c1ccccc1 (stereo not drawn)	none (no result: SR-BI HDL uptake, SR-BI DiI-HDL act)
NC(=O)N/N=C/c1c(O)ccc2oc3c(c12)CCCC3	CDK5 inh 90
CCC(/C=C1\Oc2ccc(OC)cc2N1C)=C\c1sc2ccccc2[n+]1CCCS(=O)(=O)[O-]	dFosB act 25.7
CN(C)CCNS(=O)(=O)c1ccc(N2CCN(c3ccc(F)cc3)CC2)c([N+](=O)[O-])c1	none
COc1ccc(/C=N/NC(=O)c2ccncc2)cc1Cn1nc([N+](=O)[O-])c(Br)c1C	none
COc1ccc([C@H]2N[C@]3(CCCN(CC4CCCCC4)C3=O)[C@H]3C(=O)N(Cc4ccccc4)C(=O)[C@@H]23)cc1	none (no result: SR-BI HDL uptake, CDK5 inh, SR-BI DiI-HDL act, dFosB act)
CCCCCC(=O)NNC1=NCC(Cc2cccc(Cl)c2)S1 (stereo not drawn)	none
COc1ccc(Nc2nc(-c3cccc([N+](=O)[O-])c3)nc3ccccc23)cc1	SR-BI HDL uptake 88
Nc1c(C(=O)NCc2ccc3c(c2)OCO3)nnn1Cc1ccc(Br)cc1	dFosB act 20 (no result: SR-BI HDL uptake, SR-BI DiI-HDL act)
CCCCn1c(N)c(N(CCOC)C(=O)CCCc2nc3ccccc3c(=O)[nH]2)c(=O)[nH]c1=O	none
O=C(N/N=C/c1cc(Cl)cc(Cl)c1O)c1ccncc1	SR-BI HDL uptake 132
O=c1[nH]c(N/N=C/c2ccccc2)nc2ccccc12	none
Cc1cc(N/N=C/c2ccc(N(C)C)cc2)nc(NCc2ccccc2)n1	SR-BI HDL uptake 80.5 (no result: PKA-R2B act, PKA-R1A activ)
COc1ccc(N2CCN(CCCn3cnc4c(OC)ncnc43)CC2)cc1	none (no result: SR-BI HDL uptake, CDK5 inh, SR-BI DiI-HDL act, dFosB act)
CC(C)(C)c1cc(C(=O)N/N=C/c2ccccn2)n[nH]1	SR-BI DiI-HDL act 320
CCOC(=O)c1c(NC(=O)c2ccco2)sc2c1CCCC2	none
COCCCNC(=O)c1cc2c(-c3ccc(Cl)cc3)nn(C)c2s1	SR-BI HDL uptake 77
O=C(Nc1ccccc1F)c1ccc(CSc2ccccc2)o1	none
Cc1cc(C(=O)N/N=C/c2c(CO)cnc(C)c2O)c2ccccc2n1	none
C=CCN1C(=O)/C(=C2/Sc3ccc(OC)cc3N2C)SC1=Nc1ccccc1	SR-BI HDL uptake 96
COc1ccc(S(=O)(=O)N2CCOCC2)cc1NC(=O)Cn1nnc2ccccc2c1=O	none
COc1ccc(Nc2nc(-c3cccs3)nc3ccccc23)cc1	SR-BI HDL uptake 75
C/C(=N\NC(=O)c1ccccc1O)c1c(O)cc(C)oc1=O	SR-BI HDL uptake 101
Cc1ccc(NC(=O)Nc2cnccn2)cc1Cl	none
Cc1ccc(-c2nn3c(C)nnc3s2)cc1NC(=O)c1ccc(-c2cccc(Cl)c2)o1	SR-BI HDL uptake 73
COc1ccc(C2CC(=O)c3sc(NC(C)=O)nc3C2)cc1 (stereo not drawn)	none (no result: CDK5 inh)
CCOC(=O)N1CCC(N2C(=O)c3ccc(C(=O)Nc4ccc(F)cc4F)cc3C2=O)CC1	SR-BI HDL uptake 78.5
CCOC(=O)/C(=N\Nc1ncnc2ccccc12)c1ccc(C)cc1	none
O=C(NCCN1CCN(C(=O)c2ccc(Br)cc2)CC1)c1ccc(Br)cc1	SR-BI HDL uptake 71
Nc1c(Br)cc(Br)c2c1-c1ccc([N+](=O)[O-])cc1C2	none
CC(CCC(C)C(C)(C)C)[C@@H]1CC[C@H]2C3C[C@H](OS(O)(=S)=S)[C@H]4C[C@H](OS(O)(=S)=S)[C@@H](OS(O)(=S)=S)C[C@]4(C)[C@H]3CC[C@]12C (stereo partly drawn) (tested in a mixture with another compound)	CDK5 inh 80
CN(C)CCCN(C(=O)c1cc(Cl)sc1Cl)c1nc2cc3c(cc2s1)OCO3	none
COc1cccc(-c2csc(N3CCN(C(=S)Nc4ccccc4)CC3)n2)c1	none
